The target of one experiment is T1, UniProt Q7TRR8.
T1 sequence (whole entry): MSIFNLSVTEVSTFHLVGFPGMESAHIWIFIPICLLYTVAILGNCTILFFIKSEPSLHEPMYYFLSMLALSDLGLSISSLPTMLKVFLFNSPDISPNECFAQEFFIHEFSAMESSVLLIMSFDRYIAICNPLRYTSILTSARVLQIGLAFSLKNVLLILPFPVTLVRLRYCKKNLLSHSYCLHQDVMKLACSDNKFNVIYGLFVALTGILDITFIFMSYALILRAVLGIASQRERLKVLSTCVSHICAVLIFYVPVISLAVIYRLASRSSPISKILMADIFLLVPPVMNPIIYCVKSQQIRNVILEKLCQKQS
To be noted: stereoisomer not certain. The gist of the method:
(§1)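 Values were gathered from published papers (main text and supplementary material), with extra details requested from the original authors when needed, and checked for typos and inconsistencies. Each receptor–molecule pair is called responsive (active) if the original authors judged the measured signal statistically different from baseline, and non-responsive (inactive) otherwise. Assay methods varied by source, often transient mammalian cell-line luciferase assays. Recorded details include cell line, G-protein, co-transfected protein and tags.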
For `O=C(O)CCCBr`, the “odorant receptor agonist call” value is “inactive”.
The same measure, in the same setting: to `O=C([O-])CCCCC(=O)[O-].[H+].[H+]` belongs “inactive”; to `CCCCCCCC(=O)[O-].[H+]`, “inactive”.
Same read-out and setting: to `CCCCCCCCO` belongs “inactive”; to `CCCCCO`, “inactive”; to `CCCCCCCO`, “inactive”.
On the same count and under the same terms, to `O=C(O)CCCCCC(=O)O` belongs “inactive”; to `CCCCCCCCC(=O)O`, “active”.
In the case of `O=C(O)CCCCBr`, the “odorant receptor agonist call” value was “inactive”.
Same read-out and setting: next, `CCCCCCC(=O)[O-].[H+]`: “inactive”; `CCCCC(=O)O`: “inactive”; `O=C([O-])CCCCCCCC(=O)[O-].[H+].[H+]`: “inactive”.
Still for that read-out and setting: next, `O=C([O-])CCCCCCC(=O)[O-].[H+].[H+]`: “inactive”; `CCCCCCO`: “inactive”.
As for `CCCCCCCCCO`, the “odorant receptor agonist call” value was “inactive”.
Still for that read-out and setting: next, `O=C(O)CCCCCBr`: “inactive”.

In a further experiment the target is T2, UniProt Q7TRW1.
T2 sequence (whole entry): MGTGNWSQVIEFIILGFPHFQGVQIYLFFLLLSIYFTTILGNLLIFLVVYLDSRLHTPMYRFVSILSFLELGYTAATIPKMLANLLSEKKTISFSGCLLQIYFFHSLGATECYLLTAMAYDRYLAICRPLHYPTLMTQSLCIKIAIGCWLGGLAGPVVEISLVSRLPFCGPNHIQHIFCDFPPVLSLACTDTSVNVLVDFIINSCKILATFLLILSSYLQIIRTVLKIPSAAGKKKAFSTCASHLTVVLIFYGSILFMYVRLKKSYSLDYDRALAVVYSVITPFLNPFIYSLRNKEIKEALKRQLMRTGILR
To be noted: stereoisomer not certain. The gist of the method: as §1
In the case of `CCCCCOC(=O)CCCCC`, the “odorant receptor agonist call” value was “inactive”.
The same measure, in the same setting: next, `CC(C)=CCCC(C)CCO` (stereo not given): “inactive”; `CCCCCCCC(=O)[O-].[H+]`: “inactive”.
For the compound `CC(=O)Oc1ccccc1`, the “odorant receptor agonist call” value was “inactive”.
Still for that read-out and setting: next, `CCCCCCCCO`: “inactive”; `COc1cc(C(=O)O)ccc1O`: “inactive”.
As to `CCCCCO`, the “odorant receptor agonist call” value is “inactive”.
Same read-out and setting: next, `CCCCCCCO`: “inactive”.
The same measure, in the same setting: next, `CC(=O)OCc1ccccc1`: “inactive”; `CCCCCCCC(C)=O`: “inactive”; `CCCCCCCCC(=O)O`: “inactive”.
The same measure, in the same setting: next, `CC(C)=CCCC(C)=CCO`: “inactive”.
On to `CCCCCCOC(C)=O`, for which the “odorant receptor agonist call” value is “inactive”.
Still for that read-out and setting: to `CCCCC(=O)CC` belongs “inactive”; to `C=C(C)C1CCC(C)C(=O)C1` (stereo not given), “inactive”.
Still for that read-out and setting: to `CCC(=O)C(=O)CC` belongs “inactive”; to `CCCCCCC(=O)[O-].[H+]`, “inactive”; to `O=C1CCOc2ccccc21`, “inactive”.
The same measure, in the same setting: next, `CCC(=O)O`: “inactive”; `C=CCOC(=O)CCCCCC`: “inactive”.
Turning to `CCCCC(=O)O`, the “odorant receptor agonist call” value is “inactive”.
As for `CCCCCC1=C(C)CCC1=O`, the “odorant receptor agonist call” value was “inactive”.
For `CCCCCCO`, the “odorant receptor agonist call” value was “inactive”.
For the compound `CCCCCCC(C)=O`, the “odorant receptor agonist call” value is “inactive”.
In the case of `CCCCCCCCCO`, the “odorant receptor agonist call” value is “inactive”.
Still for that read-out and setting: next, `O=C(c1ccccc1)c1ccccc1`: “inactive”.

Another experiment deals with T3, UniProt Q7TRX0.
T3 sequence (whole entry): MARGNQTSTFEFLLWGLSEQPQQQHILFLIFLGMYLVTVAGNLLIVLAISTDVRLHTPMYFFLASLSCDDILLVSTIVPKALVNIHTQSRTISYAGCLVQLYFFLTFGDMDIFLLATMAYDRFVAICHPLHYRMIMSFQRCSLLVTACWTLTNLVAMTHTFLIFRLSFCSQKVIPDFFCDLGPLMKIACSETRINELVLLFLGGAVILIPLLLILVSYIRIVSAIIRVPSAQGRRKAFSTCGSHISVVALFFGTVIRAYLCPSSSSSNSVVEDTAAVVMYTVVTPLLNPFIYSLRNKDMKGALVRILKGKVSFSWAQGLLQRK
The following applies: stereoisomer not certain. The gist of the method: as §1
Consider `CCCCCOC(=O)CCCCC`, for which the “odorant receptor agonist call” value was “inactive”.
The same measure, in the same setting: next, `CC(C)=CCCC(C)CCO` (stereo not given): “inactive”; `CC(=O)Oc1ccccc1`: “inactive”; `CCCCCCCCO`: “inactive”.
Consider `COc1cc(C(=O)O)ccc1O`, for which the “odorant receptor agonist call” value is “inactive”.
The same measure, in the same setting: next, `CCCCCCCO`: “inactive”.
Take `CC(=O)OCc1ccccc1`: the “odorant receptor agonist call” value was “inactive”.
`CCCCCCCC(C)=O`: the “odorant receptor agonist call” value is “inactive”.
The same measure, in the same setting: next, `CCCCCCCCC(=O)O`: “inactive”; `CC(C)=CCCC(C)=CCO`: “inactive”.
The same measure, in the same setting: next, `CCCCCCOC(C)=O`: “inactive”; `CCCCC(=O)CC`: “inactive”; `C=C(C)C1CCC(C)C(=O)C1` (stereo not given): “inactive”.
On the same count and under the same terms, to `CCC(=O)C(=O)CC` belongs “inactive”.
Take `O=C1CCOc2ccccc21`: the “odorant receptor agonist call” value was “inactive”.
On the same count and under the same terms, next, `CCC(=O)O`: “inactive”; `C=CCOC(=O)CCCCCC`: “inactive”; `CCCCC(=O)O`: “inactive”.
Still for that read-out and setting: next, `CCCCCC1=C(C)CCC1=O`: “inactive”; `O=C([O-])CCCCCCCC(=O)[O-].[H+].[H+]`: “inactive”.
The same measure, in the same setting: next, `O=C([O-])CCCCCCC(=O)[O-].[H+].[H+]`: “inactive”.
With `CCCCCCO`, the “odorant receptor agonist call” value is “inactive”.
Same read-out and setting: to `CCCCCCC(C)=O` belongs “inactive”; to `CCCCCCCCCO`, “inactive”; to `O=C(c1ccccc1)c1ccccc1`, “inactive”.
On the same count and under the same terms, to `O=C(O)CCCCCBr` belongs “inactive”.

The target in the next experiment is T4, UniProt Q8VEU7.
T4 sequence (whole entry): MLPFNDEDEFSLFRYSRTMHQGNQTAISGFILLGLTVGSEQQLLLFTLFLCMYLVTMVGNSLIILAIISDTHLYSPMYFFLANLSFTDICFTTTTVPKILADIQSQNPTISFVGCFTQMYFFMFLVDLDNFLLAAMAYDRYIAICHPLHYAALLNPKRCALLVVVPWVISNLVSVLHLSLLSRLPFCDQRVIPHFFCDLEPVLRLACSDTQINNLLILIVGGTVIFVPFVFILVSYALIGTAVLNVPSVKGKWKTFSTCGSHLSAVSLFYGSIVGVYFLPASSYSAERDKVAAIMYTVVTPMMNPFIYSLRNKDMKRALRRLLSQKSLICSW
The following applies: stereoisomer not certain. In short, it runs like this: as §1
`CCCCCOC(=O)CCCCC`: the “odorant receptor agonist call” value was “inactive”.
Still for that read-out and setting: next, `CC(C)=CCCC(C)CCO` (stereo not given): “inactive”; `CCCCCCCC(=O)[O-].[H+]`: “inactive”.
The same measure, in the same setting: next, `CC(=O)Oc1ccccc1`: “inactive”; `CCCCCCCCO`: “inactive”.
The same measure, in the same setting: to `COc1cc(C(=O)O)ccc1O` belongs “inactive”; to `CCCCCO`, “inactive”.
Turning to `CCCCCCCO`, the “odorant receptor agonist call” value was “inactive”.
Same read-out and setting: to `CC(=O)OCc1ccccc1` belongs “inactive”; to `CCCCCCCC(C)=O`, “inactive”.
Regarding `CCCCCCCCC(=O)O`, the “odorant receptor agonist call” value is “inactive”.
The same measure, in the same setting: to `CC(C)=CCCC(C)=CCO` belongs “inactive”.
Still for that read-out and setting: next, `CCCCCCOC(C)=O`: “inactive”; `CCCCC(=O)CC`: “inactive”; `C=C(C)C1CCC(C)C(=O)C1` (stereo not given): “inactive”.
`CCC(=O)C(=O)CC`: the “odorant receptor agonist call” value is “inactive”.
Same read-out and setting: next, `CCCCCCC(=O)[O-].[H+]`: “inactive”; `O=C1CCOc2ccccc21`: “inactive”; `CCC(=O)O`: “inactive”.
The same measure, in the same setting: next, `C=CCOC(=O)CCCCCC`: “inactive”; `CCCCC(=O)O`: “inactive”.
Still for that read-out and setting: to `CCCCCC1=C(C)CCC1=O` belongs “inactive”; to `CCCCCCO`, “inactive”; to `CCCCCCC(C)=O`, “inactive”.
`CCCCCCCCCO`: the “odorant receptor agonist call” value is “inactive”.
Same read-out and setting: next, `O=C(c1ccccc1)c1ccccc1`: “inactive”.

The next experiment concerns the target T5, UniProt Q8VF05.
T5 sequence (whole entry): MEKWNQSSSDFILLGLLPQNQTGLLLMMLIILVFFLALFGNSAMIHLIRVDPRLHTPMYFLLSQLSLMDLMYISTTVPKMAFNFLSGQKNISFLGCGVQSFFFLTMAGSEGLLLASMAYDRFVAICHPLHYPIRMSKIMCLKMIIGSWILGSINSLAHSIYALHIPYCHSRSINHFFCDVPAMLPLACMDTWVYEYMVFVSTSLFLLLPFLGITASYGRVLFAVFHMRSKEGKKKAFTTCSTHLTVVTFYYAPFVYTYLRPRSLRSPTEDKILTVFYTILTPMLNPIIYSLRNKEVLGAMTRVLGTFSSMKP
To be noted: stereoisomer not certain. In short, it runs like this: as §1
Take `CCCCCOC(=O)CCCCC`: the “odorant receptor agonist call” value was “inactive”.
On the same count and under the same terms, next, `CC(C)=CCCC(C)CCO` (stereo not given): “inactive”; `CCCCCCCC(=O)[O-].[H+]`: “inactive”.
Same read-out and setting: to `CC(=O)Oc1ccccc1` belongs “inactive”; to `CCCCCCCCO`, “inactive”.
Still for that read-out and setting: next, `COc1cc(C(=O)O)ccc1O`: “inactive”; `CCCCCO`: “inactive”; `CCCCCCCO`: “active”.
As to `CC(=O)OCc1ccccc1`, the “odorant receptor agonist call” value was “active”.
For the compound `CCCCCCCC(C)=O`, the “odorant receptor agonist call” value was “inactive”.
The same measure, in the same setting: next, `CCCCCCCCC(=O)O`: “inactive”; `CC(C)=CCCC(C)=CCO`: “inactive”; `CCCCCCOC(C)=O`: “inactive”.
Still for that read-out and setting: to `CCCCC(=O)CC` belongs “active”; to `C=C(C)C1CCC(C)C(=O)C1` (stereo not given), “active”.
The same measure, in the same setting: next, `CCC(=O)C(=O)CC`: “active”; `CCCCCCC(=O)[O-].[H+]`: “inactive”; `O=C1CCOc2ccccc21`: “active”.
On to `CCC(=O)O`, for which the “odorant receptor agonist call” value was “inactive”.
As to `C=CCOC(=O)CCCCCC`, the “odorant receptor agonist call” value was “inactive”.
Turning to `CCCCC(=O)O`, the “odorant receptor agonist call” value is “inactive”.
On to `CCCCCC1=C(C)CCC1=O`, for which the “odorant receptor agonist call” value is “active”.
Same read-out and setting: next, `CCCCCCO`: “inactive”; `CCCCCCC(C)=O`: “inactive”; `CCCCCCCCCO`: “inactive”.
The same measure, in the same setting: next, `O=C(c1ccccc1)c1ccccc1`: “inactive”.

These data come from the M2OR odorant receptor database.
